Experimental findings from the array DNA melting data of Ke et al. (doi:10.1101/2024.01.08.574731) are described below.

A short description of series [1]: folding enthalpy; higher = less favourable; fluorescence melt of hairpins on a sequencing array, two-state fit. The note with it: sodium 0.088 M. An outline of the steps:
(§1)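 In 50 mM Na-HEPES pH 8.0 containing 25 mM NaCl, hairpins from the library on a sequenced MiSeq flow cell were imaged for Cy3 fluorescence at 2.5 °C steps up to 60 °C, with Cy3 and quencher oligos annealed. After normalisation to pre-quench Cy3 and to control constructs, two-state fits with bootstrapping gave melting temperature and folding enthalpy. Four replicates were combined by inverse-variance weighting, and fitted temperatures were shifted up by 9.35 °C to match UV melts.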

Series [2] in a line: melting temperature; fluorescence melt of hairpins on a sequencing array, two-state fit, raised by 9.35 °C to match UV melts. The note with it: sodium 0.088 M. An outline of the steps:
as §1

With GCTTTCGGAAACGGAAGC ((((.((....)).)))), the folding enthalpy in series [1] is -39.8 kcal/mol. Besides, in series [2], the Tm is 53.2 °C.
As to GCTTTGCGAAAGCACAGC (((.(((....))).))), the folding enthalpy in series [1] is -47.5 kcal/mol. The Tm in series [2] was 50.7 °C.
As to GCTTTGCGAAAGCACTGC ((..(((....)))..)), in series [1], the folding enthalpy is -17.5 kcal/mol. The Tm in series [2] was determined as 43 °C.
For the sequence GCTTTGCGAAAGCAGTGC ((..(((....)))..)), the folding enthalpy in series [1] is -13.8 kcal/mol. Further, the Tm in series [2] was determined as 38.4 °C.
As for GCTTTGCGAAAGCATGGC ((..(((....)))..)), the folding enthalpy in series [1] is -16.7 kcal/mol. For the same sequence, the Tm in series [2] turned out to be 49.5 °C.
Consider GCTTTGCGAAAGCCCAGC (((..((....))..))), for which the folding enthalpy in series [1] was -14.1 kcal/mol. In addition, the Tm in series [2] turned out to be 31.5 °C.
For GCTTTGCGAAAGCGAAGC ((((.((....)).)))), the folding enthalpy in series [1] was -37.2 kcal/mol. In series [2], the Tm is 66.2 °C.
GCTTTGCGAAAGCGACGC ((.(.((....)).).)): the folding enthalpy in series [1] was -15.2 kcal/mol. Also, the Tm in series [2] stood at 47.6 °C.
For GCTTTGCGAAAGCTAGGC ((.(.((....)).).)), the folding enthalpy in series [1] is -15.7 kcal/mol. The Tm in series [2] worked out at 44.7 °C.
On to GCTTTGCGAAAGCTATGC ((.(.((....)).).)), for which, in series [1], the folding enthalpy is -12.6 kcal/mol. The Tm in series [2] stood at 45.6 °C.
As to GCTTTGGGAAACTAAAGC (((((.(....).))))), the folding enthalpy in series [1] is -27.4 kcal/mol. Moreover, in series [2], the Tm came out at 44.3 °C.
As to GCTTTGTCGAAAGACAGC (((..(((....)))))), the folding enthalpy in series [1] is -12 kcal/mol. For the same sequence, the Tm in series [2] worked out at 35.3 °C.
Consider GCTTTTCGAAAGAAAGC (((.(((....)))))), for which, in series [1], the folding enthalpy is -25.1 kcal/mol. Further, the Tm in series [2] stood at 44.5 °C.
Take GCTTTTCGAAAGAATAGC (((.(((....))).))): in series [1], the folding enthalpy was -29.3 kcal/mol. Also, the Tm in series [2] turned out to be 44 °C.
Turning to GCTTTTGGAAACAAAAAC (.(((((....))))).), the folding enthalpy in series [1] was -13.2 kcal/mol. Also, the Tm in series [2] turned out to be 26.6 °C.
GCTTTTGGAAACAAGAGC (((.(((....))).))): the folding enthalpy in series [1] was -20 kcal/mol. In series [2], the Tm was determined as 41 °C.
Regarding GCTTTTTCGAAAGAAAGC (((..(((....)))))), the folding enthalpy in series [1] is -17.7 kcal/mol. Moreover, in series [2], the Tm worked out at 34.4 °C.
Taken in the same sequence, the figures for GGAAAACCGAAAGGTTCC (((..(((....)))))) were -13.8 kcal/mol and 35.8 °C.
For the sequence GGAAACACGAAAGTGTCC (((..(((....)))))), in series [1], the folding enthalpy was -12.6 kcal/mol. In addition, the Tm in series [2] was 36.5 °C.
As to GGAAACCGAAAGGTGTCC (((.(((....))).))), in series [1], the folding enthalpy is -31.1 kcal/mol. Moreover, in series [2], the Tm came out at 52.4 °C.
For the sequence GGAAACGCGAAAGCGTCC (((..(((....)))))), the folding enthalpy in series [1] was -9.21 kcal/mol. The Tm in series [2] amounted to 39.1 °C.
Taken in the same sequence, the figures for GGAAAGCCGAAAGGCTCC (((..(((....)))))) were -11.2 kcal/mol and 42.2 °C.
For GGAAAGGCGAAAGCCTCC (((..(((....)))))), in series [1], the folding enthalpy was -10.6 kcal/mol. Besides, the Tm in series [2] amounted to 41.3 °C.
On the same counts, the results for GGAACAGGAAACTGTTCC (((((((....))))))) are -35.9 kcal/mol and 60.6 °C.
Turning to GGAACCGAAAGGTATCC ((((((....))).))), the folding enthalpy in series [1] is -18.2 kcal/mol. For the same sequence, the Tm in series [2] was determined as 40.8 °C.
As to GGAACCGAAAGGTCTCC ((((((....))).))), the folding enthalpy in series [1] was -22.1 kcal/mol. In addition, the Tm in series [2] came out at 44.7 °C.
Taken in the same sequence, the figures for GGAACCGAAAGGTTTCC ((((((....))).))) were -18.5 kcal/mol and 53.8 °C.
On the same counts, the results for GGAACCGGAAACGGTCCC ((.((((....)))).)) are -19.7 kcal/mol and 52.9 °C.
For the sequence GGAACGGAAACGTTCC ((((((....)))))), in series [1], the folding enthalpy is -40.4 kcal/mol. In series [2], the Tm turned out to be 64.2 °C.
Turning to GGAACTCCGAAAGGATCC (((..(((....)))))), the folding enthalpy in series [1] was -7.77 kcal/mol. Further, the Tm in series [2] is 27 °C.
Consider GGAAGACGAAAGTCCTCC (((.(((....))).))), for which the folding enthalpy in series [1] was -21.4 kcal/mol. Moreover, the Tm in series [2] was determined as 43 °C.
On to GGAAGAGGAAACTCTTCC (((((((....))))))), for which, in series [1], the folding enthalpy was -42.1 kcal/mol. Further, the Tm in series [2] turned out to be 58.2 °C.
On to GGAAGATCGAAAGATTCC (((..(((....)))))), for which, in series [1], the folding enthalpy was -13.4 kcal/mol. Further, in series [2], the Tm came out at 29.8 °C.
Taken in the same sequence, the figures for GGAAGCCGAAAGGCTCC (((.(((....)))))) were -15.7 kcal/mol and 56 °C.
As for GGAAGCGAAAGCTTTCC ((((((....))).))), the folding enthalpy in series [1] is -30.2 kcal/mol. Besides, in series [2], the Tm came to 50.1 °C.
In the case of GGAAGCGAAAGCTTTTCC ((((((....)))..))), the folding enthalpy in series [1] is -12.2 kcal/mol. In series [2], the Tm turned out to be 33.4 °C.
